ChEMBL document CHEMBL4689842, “EUbOPEN Chemogenomics Library wave 1” (2021)

System: Fibroblast
Test: Multiplex assay against human fibroblast
Format: toxicity, cell-based
Procedure, shortened: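 With compound added, live cells were imaged on a CQ1 microscope at 37°C and 5% CO2; staining with Hoechst33342, BioTracker Green Microtubule Cytoskeleton Dye, MitoTracker Red and Annexin V Alexa Fluor 680 had been done at seeding. The CellPathfinder machine-learning gating scheme split cells into Hoechst high-intensity objects or normal cells, normal cells into healthy, pyknosed or fragmented nuclei, and pyknosed cells into mitotic or apoptotic. The tubulin, mitochondrial-mass and membrane-permeability phenotypes are per cents of healthy-nucleus cells.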

[1] = 12 h, 1 µM, compound concentration 1 uM, replicate 1
[2] = 12 h, 1 µM, compound concentration 1 uM, replicate 2
[3] = 12 h, 10 µM, compound concentration 10 uM, replicate 1
[4] = 12 h, 10 µM, compound concentration 10 uM, replicate 2
[5] = 24 h, 1 µM, compound concentration 1 uM, replicate 1
[6] = 24 h, 1 µM, compound concentration 1 uM, replicate 2
[7] = 24 h, 10 µM, compound concentration 10 uM, replicate 1
[8] = 24 h, 10 µM, compound concentration 10 uM, replicate 2

Compound: CC(C)CC(=O)Nc1[nH]nc2c1CN(C(=O)C1CCN(C)CC1)C2(C)C [PHA-793887]
- Population Apoptotic (%) [1]: 81%
- Population Fragmented Nuclei (%) [1]: 21%
- Population Healthy Nuclei (%) [1]: 60%
- Population Hoechst High Intensity Objects (%) [1]: 11%
- Population Membrane Permeable-Phenotype (%) [1]: 4%
- Population Mitochondria Different-Phenotype (%) [1]: 3%
- Population Mitotic Cells (%) [1]: 18%
- Population Normal (%) [1]: 88%
- Population Pyknosed Nuclei (%) [1]: 18%
- Population Tubulin-Different-Phenotype (%) [1]: 4%
- Total Cell Count [1]: 233
- Population Apoptotic (%) [2]: 50%
- Population Fragmented Nuclei (%) [2]: 48%
- Population Healthy Nuclei (%) [2]: 31%
- Population Hoechst High Intensity Objects (%) [2]: 46%
- Population Membrane Permeable-Phenotype (%) [2]: 22%
- Population Mitochondria Different-Phenotype (%) [2]: 44%
- Population Mitotic Cells (%) [2]: 50%
- Population Normal (%) [2]: 53%
- Population Pyknosed Nuclei (%) [2]: 20%
- Population Tubulin-Different-Phenotype (%) [2]: 22%
- Total Cell Count [2]: 54
- Population Apoptotic (%) [3]: 73%
- Population Fragmented Nuclei (%) [3]: 23%
- Population Healthy Nuclei (%) [3]: 66%
- Population Hoechst High Intensity Objects (%) [3]: 12%
- Population Membrane Permeable-Phenotype (%) [3]: 4%
- Population Mitochondria Different-Phenotype (%) [3]: 7%
- Population Mitotic Cells (%) [3]: 26%
- Population Normal (%) [3]: 87%
- Population Pyknosed Nuclei (%) [3]: 10%
- Population Tubulin-Different-Phenotype (%) [3]: 4%
- Total Cell Count [3]: 277
- Population Apoptotic (%) [4]: 33%
- Population Fragmented Nuclei (%) [4]: 68%
- Population Healthy Nuclei (%) [4]: 24%
- Population Hoechst High Intensity Objects (%) [4]: 33%
- Population Membrane Permeable-Phenotype (%) [4]: 20%
- Population Mitochondria Different-Phenotype (%) [4]: 40%
- Population Mitotic Cells (%) [4]: 66%
- Population Normal (%) [4]: 66%
- Population Pyknosed Nuclei (%) [4]: 7%
- Population Tubulin-Different-Phenotype (%) [4]: 30%
- Total Cell Count [4]: 62
- Population Apoptotic (%) [5]: 71%
- Population Fragmented Nuclei (%) [5]: 20%
- Population Healthy Nuclei (%) [5]: 65%
- Population Hoechst High Intensity Objects (%) [5]: 13%
- Population Membrane Permeable-Phenotype (%) [5]: 6%
- Population Mitochondria Different-Phenotype (%) [5]: 1%
- Population Mitotic Cells (%) [5]: 28%
- Population Normal (%) [5]: 86%
- Population Tubulin-Different-Phenotype (%) [5]: 3%
- Total Cell Count [5]: 225
- Population Apoptotic (%) [6]: 66%
- Population Fragmented Nuclei (%) [6]: 57%
- Population Healthy Nuclei (%) [6]: 28%
- Population Hoechst High Intensity Objects (%) [6]: 37%
- Population Membrane Permeable-Phenotype (%) [6]: 16%
- Population Mitochondria Different-Phenotype (%) [6]: 25%
- Population Mitotic Cells (%) [6]: 33%
- Population Normal (%) [6]: 62%
- Population Pyknosed Nuclei (%) [6]: 14%
- Population Tubulin-Different-Phenotype (%) [6]: 16%
- Total Cell Count [6]: 67
- Population Apoptotic (%) [7]: 61%
- Population Fragmented Nuclei (%) [7]: 23%
- Population Healthy Nuclei (%) [7]: 64%
- Population Hoechst High Intensity Objects (%) [7]: 11%
- Population Membrane Permeable-Phenotype (%) [7]: 3%
- Population Mitochondria Different-Phenotype (%) [7]: 6%
- Population Mitotic Cells (%) [7]: 38%
- Population Normal (%) [7]: 88%
- Population Pyknosed Nuclei (%) [7]: 12%
- Population Tubulin-Different-Phenotype (%) [7]: 6%
- Total Cell Count [7]: 284
- Population Apoptotic (%) [8]: 100%
- Population Fragmented Nuclei (%) [8]: 72%
- Population Healthy Nuclei (%) [8]: 20%
- Population Hoechst High Intensity Objects (%) [8]: 32%
- Population Membrane Permeable-Phenotype (%) [8]: 0%
- Population Mitochondria Different-Phenotype (%) [8]: 11%
- Population Mitotic Cells (%) [8]: 0%
- Population Normal (%) [8]: 67%
- Population Pyknosed Nuclei (%) [8]: 6%
- Population Tubulin-Different-Phenotype (%) [8]: 22%
- Total Cell Count [8]: 64
